Laboratory results taken from ChEMBL document CHEMBL3600321, “Synthesis and antifungal evaluation of head-to-head and head-to-tail bisamidine compounds” (Bioorg Med Chem, 2015).
Values after ≈ are worked out from the molar mass of the structure shown.

What was measured:
Candida albicans = assay: Antifungal activity against Candida albicans WTBF-50 by microbroth dilution method; assay type: functional
Method in brief: (§1)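 CLSI microbroth dilution in RPMI 1640 with L-glutamine. MIC values are geometric means of three independent assays.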

Candida parapsilosis = assay: Antifungal activity against Candida parapsilosis ATCC 90018 WTBF-88 by microbroth dilution method; assay type: functional; details: Lodderomyces parapsilosis; method in brief: as §1
[1] = Metabolic stability in liver microsomes (unknown origin); assay type: ADME
HeLa = assay: Cytotoxicity against human HeLa cells assessed as cell viability after 72 hrs by MTS assay; assay type: cell-based
Nakaseomyces glabratus = assay: Antifungal activity against Candida glabrata ATCC 90030 WTBF-86 by microbroth dilution method; assay type: functional; method in brief: as §1
Cryptococcus neoformans = assay: Antifungal activity against Cryptococcus neoformans Cn18 (Serotype C) WTBF-106 by microbroth dilution method; assay type: functional
Method in brief: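 Microbroth dilution per the CLSI protocol, run in Sabouraud Dextrose Broth in place of RPMI. MIC values are geometric means of three independent assays.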

Pichia kudriavzevii = assay: Antifungal activity against Candida krusei WTBF-51 by microbroth dilution method; assay type: functional

SMILES | MIC (Candida albicans) [µg/mL] | MIC (Candida parapsilosis) [µg/mL] | Stability [1] | CC50 (HeLa) [µg/mL] | MIC (Nakaseomyces glabratus) [µg/mL] | MIC (Cryptococcus neoformans) [µg/mL] | MIC (Pichia kudriavzevii) [µg/mL]
O=C(O)C(F)(F)F.c1cc2cc(-c3ccc(-c4cn5cc(C6=NCCCN6)ccc5n4)cc3)[nH]c2cc1C1=NCCCN1 | 0.63 | 0.25 | Stable | 19.7 | 0.25 | 3.13 | 4
CC(=O)O.c1cc2cc(-c3ccc4cc(C5=NCCCN5)oc4c3)[nH]c2cc1C1=NCCCN1 | 0.31 | 0.5 | Stable | 17.1 | 0.13 | 0.5 | 4
CC(=O)O.c1cc2cc(-c3ccc(-c4cc5ccc(C6=NCCCN6)cc5o4)cn3)[nH]c2cc1C1=NCCCN1 | 0.5 | 0.13 | Stable | 15.6 | 0.06 | 0.25 | 0.5
CN(C)CCNC(=N)c1ccc2cc(-c3ccc(-c4cc5ccc(C(=N)NCCN(C)C)cc5[nH]4)cc3)[nH]c2c1.O=C(O)C(F)(F)F | 1 | 0.5 | Stable | 5.5 | 0.63 | 1.97 | 1
CC(=O)O.c1cc2cc(-c3cnc(-c4cc5ccc(C6=NCCCN6)cc5o4)cn3)oc2cc1C1=NCCCN1 | 20.2 | 2 | Stable | > 80 | 16 | 3.13 | 20.2
CC(=O)O.c1cc2cc(-c3ccc4cc(C5=NCCCN5)[nH]c4c3)oc2cc1C1=NCCCN1 | 4 | 2 | Stable | 40.5 | 2.52 | 1 | 25.4
COCCNC(=N)c1ccc2cc(-c3ccc(-c4cc5ccc(C(=N)NCCOC)cc5[nH]4)cc3)[nH]c2c1.O=C(O)C(F)(F)F | 0.79 | 0.79 | Stable | 3.5 | 0.5 | 1.1 | 1
Brc1c(-c2ccc(-c3[nH]c4cc(C5=NCCCN5)ccc4c3Br)cc2)[nH]c2cc(C3=NCCCN3)ccc12.O=C(O)C(F)(F)F | 0.63 | 0.5 | Stable | 0.5 | 0.5 | 0.78 | 0.5
O=C(O)C(F)(F)F.c1cc2cc(CCc3cc4ccc(C5=NCCCN5)cc4[nH]3)[nH]c2cc1C1=NCCCN1 | 3.17 | 2 | Stable | 24.6 | 1 | 1 | 8
CC(=O)O.c1cn2cc(-c3ccc(-c4ccc5cc(C6=NCCCN6)[nH]c5c4)cc3)nc2cc1C1=NCCCN1 | 16 | 8 | Stable | 20.7 | 32 | 1 | 16
CC(=O)O.c1cc2cc(-c3ccc(-c4ccc5nc(C6=NCCCN6)cn5c4)cc3)[nH]c2cc1C1=NCCCN1 | 0.5 | 0.5 | Stable | 34.6 | 0.13 | 2 | 0.5
CN1CCCN=C1c1ccc2cc(-c3ccc(-c4cc5ccc(C6=NCCCN6C)cc5[nH]4)cc3)[nH]c2c1 | 1.59 (≈ 3.18 µM) | 1 (≈ 2 µM) | Stable | 4.7 (≈ 9.39 µM) | 1.26 (≈ 2.52 µM) | 1.97 (≈ 3.93 µM) | 4 (≈ 7.99 µM)
O=C(O)C(F)(F)F.c1cc2cc(-c3ccc(-c4cn5ccc(C6=NCCCN6)cc5n4)cc3)[nH]c2cc1C1=NCCCN1 | 4 | 0.5 | Stable | 20.9 | 4 | 1 | 6.35
Clc1c(-c2ccc(-c3[nH]c4cc(C5=NCCCN5)ccc4c3Cl)cc2)[nH]c2cc(C3=NCCCN3)ccc12.O=C(O)C(F)(F)F | 0.4 | 0.25 | Stable | 0.65 | 0.25 | 0.78 | 0.25
O=C(O)C(F)(F)F.c1cc2cc(-c3ccc(-c4nc5ccc(C6=NCCCN6)cc5[nH]4)cc3)[nH]c2cc1C1=NCCCN1 | 0.4 | 0.16 | Stable | 14.1 | 0.13 | 0.5 | 1
CC(=O)O.c1cc2cc(-c3ccc(-c4ccc5nc(C6=NCCCN6)cn5c4)cc3)oc2cc1C1=NCCCN1 | 4 | 0.79 | Stable | 20.7 | 1 | 1 | 8
CC(=O)O.c1cc2cc(-c3ccc(-c4cc5ccc(C6=NCCCN6)cc5o4)cc3)[nH]c2cc1C1=NCCCN1 | 0.5 | 0.25 | Stable | 4.7 | 0.16 | 0.25 | 1
Cl.OCC1(CO)CN=C(c2ccc3cc(-c4ccc(-c5cc6ccc(C7=NCC(CO)(CO)CN7)cc6[nH]5)cc4)[nH]c3c2)NC1 | 1.26 | 2 | Stable | 32.4 | 1 | 3.13 | 8
CC(C)NC(=N)c1ccc2cc(-c3ccc(-c4cc5ccc(C(=N)NC(C)C)cc5[nH]4)cc3)[nH]c2c1.O=C(O)C(F)(F)F | 0.5 | 0.25 | Stable | 3.5 | 0.2 | 1.56 | 0.4
c1cc2[nH]c(-c3ccc(-c4cc5ccc(C6=NCCCN6)cc5[nH]4)cc3)cc2cc1C1=NCCCN1 | 7.87 (≈ 16.7 µM) | – | Stable | 13.6 (≈ 28.8 µM) | – | 3.12 (≈ 6.6 µM) | 19.8 (≈ 41.9 µM)
CC(=O)O.c1cc2cc(-c3cnc(-c4cc5ccc(C6=NCCCN6)cc5[nH]4)cn3)[nH]c2cc1C1=NCCCN1 | 0.5 | 0.2 | Stable | 42.7 | 0.06 | 3.13 | 0.5
OC(Cn1cncn1)(Cn1cncn1)c1ccc(F)cc1F [FLUCONAZOLE] | ≥ 32 | 1 (≈ 3.27 µM) | – | – | ≥ 32 | 32 (≈ 104 µM) | ≥ 32
CC1CN=C(c2ccc3cc(-c4ccc(-c5cc6ccc(C7=NCC(C)CN7)cc6[nH]5)cc4)[nH]c3c2)NC1.O=C(O)C(F)(F)F (centres undefined) | 0.5 | 0.25 | Stable | 5.8 | 0.13 | 0.25 | 0.5
CC(=O)O.c1cn2cc(-c3ccc(-c4ccc5cc(C6=NCCCN6)oc5c4)cc3)nc2cc1C1=NCCCN1 | 8 | 2.52 | Stable | 32.5 | 1.59 | 3.94 | 8
CC(=O)N1CCN(c2ccc(OCC3COC(Cn4ccnc4)(c4ccc(Cl)cc4Cl)O3)cc2)CC1 (centres undefined) [KETOCONAZOLE] | 20.2 (≈ 38 µM) | 0.06 (≈ 0.113 µM) | – | – | ≥ 32 | 32 (≈ 60.2 µM) | 4 (≈ 7.53 µM)
Nc1nc(=O)[nH]cc1F [FLUCYTOSINE] | 1.25 (≈ 9.68 µM) | 1.25 (≈ 9.68 µM) | – | – | 0.31 (≈ 2.4 µM) | ≥ 20 | ≥ 20
